Measurements: ChEMBL document CHEMBL4312018, “Novel benzimidazole phosphonates as potential inhibitors of protein prenylation” (Bioorg Med Chem Lett, 2019)
Activity calls are given as the source filed them.

Tests used:
[1] = target: T1, Geranylgeranyl transferase type-2 (Rattus norvegicus, UniProt Q08602+Q08603); experiment: Inhibition of recombinant rat RabGGTase expressed in Escherichia coli using Rab7 as substrate and [3H]geranylgeranyl pyrophosphate after 20 mins by liquid scintillation analysis
T1 sequence (Q08603 whole entry): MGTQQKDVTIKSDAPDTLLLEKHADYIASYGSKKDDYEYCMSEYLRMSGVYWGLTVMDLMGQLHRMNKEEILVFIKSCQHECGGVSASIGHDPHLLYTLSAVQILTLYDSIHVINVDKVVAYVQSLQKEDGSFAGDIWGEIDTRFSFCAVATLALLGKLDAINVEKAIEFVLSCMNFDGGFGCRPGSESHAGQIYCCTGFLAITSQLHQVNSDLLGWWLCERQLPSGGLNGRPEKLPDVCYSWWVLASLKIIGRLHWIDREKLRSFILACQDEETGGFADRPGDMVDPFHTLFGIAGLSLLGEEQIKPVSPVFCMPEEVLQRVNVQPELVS
T1 sequence (Q08602 whole entry): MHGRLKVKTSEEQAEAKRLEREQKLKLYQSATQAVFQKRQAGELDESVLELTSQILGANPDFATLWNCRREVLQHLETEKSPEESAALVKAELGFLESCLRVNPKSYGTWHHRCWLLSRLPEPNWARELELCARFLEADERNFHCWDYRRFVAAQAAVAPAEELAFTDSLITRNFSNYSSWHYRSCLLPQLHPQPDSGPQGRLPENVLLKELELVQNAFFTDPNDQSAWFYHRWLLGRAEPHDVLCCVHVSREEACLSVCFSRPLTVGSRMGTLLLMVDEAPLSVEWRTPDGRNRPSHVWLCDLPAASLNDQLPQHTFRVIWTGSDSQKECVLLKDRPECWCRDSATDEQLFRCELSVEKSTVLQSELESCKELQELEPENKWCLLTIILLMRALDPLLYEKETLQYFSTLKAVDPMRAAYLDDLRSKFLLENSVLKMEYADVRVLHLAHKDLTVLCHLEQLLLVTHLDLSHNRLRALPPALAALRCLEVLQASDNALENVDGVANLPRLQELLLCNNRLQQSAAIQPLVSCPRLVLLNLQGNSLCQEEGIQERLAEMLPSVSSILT

[2] = target: geranylgeranyltransferase type-I (Rattus norvegicus, UniProt P53610+Q04631); experiment: Inhibition of recombinant rat GGtase-1 expressed in Escherichia coli using dansyl-GCVLL as substrate after 1.5 hrs by spectrofluorimetric analysis
[3] = target: Protein farnesyltransferase (Rattus norvegicus, UniProt Q02293+Q04631); experiment: Inhibition of recombinant rat FTase expressed in Escherichia coli using dansyl-GCVLS as substrate after 1.5 hrs by spectrofluorimetric analysis
[4] = target: T2, Farnesyl pyrophosphate synthase (Homo sapiens, UniProt P14324); experiment: Inhibition of FDPS (unknown origin) using [14C] IPP and GPP as substrate preincubated for 10 mins followed by substrate addition and measured after 30 min by liquid scintillation counting method
T2 sequence (P14324 whole entry): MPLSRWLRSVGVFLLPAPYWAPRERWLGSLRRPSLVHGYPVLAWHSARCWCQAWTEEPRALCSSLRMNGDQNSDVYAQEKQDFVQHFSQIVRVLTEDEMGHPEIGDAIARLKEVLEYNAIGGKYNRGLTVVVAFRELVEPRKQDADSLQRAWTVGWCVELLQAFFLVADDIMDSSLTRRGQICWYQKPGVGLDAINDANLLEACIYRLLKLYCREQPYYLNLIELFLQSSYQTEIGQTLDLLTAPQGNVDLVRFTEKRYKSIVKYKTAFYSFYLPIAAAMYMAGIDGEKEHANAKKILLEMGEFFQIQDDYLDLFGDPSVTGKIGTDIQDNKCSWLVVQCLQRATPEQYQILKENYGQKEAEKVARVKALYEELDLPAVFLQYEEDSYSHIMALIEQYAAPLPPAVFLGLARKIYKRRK

[5] = target: T3, Geranylgeranyl pyrophosphate synthase (Homo sapiens, UniProt O95749); experiment: Inhibition of GGDPS (unknown origin) using [14C] IPP and FPP as substrate preincubated for 10 mins followed by substrate addition and measured after 30 min by liquid scintillation counting method
T3 sequence (O95749 whole entry): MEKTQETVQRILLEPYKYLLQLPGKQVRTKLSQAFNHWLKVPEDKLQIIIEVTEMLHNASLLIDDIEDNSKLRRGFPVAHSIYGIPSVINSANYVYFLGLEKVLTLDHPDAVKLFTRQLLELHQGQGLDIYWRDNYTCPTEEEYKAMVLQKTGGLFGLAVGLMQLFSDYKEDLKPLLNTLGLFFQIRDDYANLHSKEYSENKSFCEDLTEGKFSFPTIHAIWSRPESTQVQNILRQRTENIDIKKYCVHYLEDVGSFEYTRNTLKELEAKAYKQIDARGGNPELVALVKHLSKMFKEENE

[6] = target: T4, Geranylgeranyl transferase type-2 (Homo sapiens) (UniProt P53611+Q92696); experiment: Inhibition of GGtase-2 in human cells assessed as minimum effective dose causing => 20% decrease in Rab6 level after 48 hrs by immunoblot analysis; assay type: cell-based
Summary of the method: (§1)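 The lowest effective concentration in RPMI-8226 cells after 48 h requires both criteria below: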

[7] = target: T5, Protein farnesyltransferase (Homo sapiens) (UniProt P49354+P49356); experiment: Inhibition of FTase in human RPMI8226 cells assessed as disruption of H-ras farnesylation at 10 to 100 uM incubated for 48 hrs by immunoblot analysis; assay type: cell-based
[8] = target: T6, Geranylgeranyl transferase type I (Homo sapiens) (UniProt P49354+P53609); experiment: Inhibition of GGtase-1 in human RPMI8226 cells assessed as disruption of Rap1a geranylgeranylation at 10 to 100 uM incubated for 48 hrs by immunoblot analysis; assay type: cell-based
[9] = target: T4, Geranylgeranyl transferase type-2 (Homo sapiens); experiment: Inhibition of GGtase-2 in human RPMI8226 cells assessed as accumulation of intracellular lambda light chain level at 10 to 100 uM after 48 hrs by immunoblot analysis; assay type: cell-based
[10] = target: T5, Protein farnesyltransferase (Homo sapiens); experiment: Inhibition of FTase in human RPMI8226 cells assessed as disruption of H-ras farnesylation at 10 to 100 uM after 48 hrs in presence of lovastatin by immunoblot analysis; assay type: cell-based
Summary of the method: (§2)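 Whole-cell lysates were then immunoblotted for H-Ras and unmodified Rap1a, using an antibody specific to the unprenylated protein. β-tubulin was the loading control.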

[11] = target: T6, Geranylgeranyl transferase type I (Homo sapiens); experiment: Inhibition of GGtase-1 in human RPMI8226 cells assessed as disruption of Rap1a geranylgeranylation at 10 to 100 uM after 48 hrs in presence lovastatin by immunoblot analysis; assay type: cell-based; summary of the method: as §2
[12] = target: T4, Geranylgeranyl transferase type-2 (Homo sapiens); experiment: Inhibition of GGtase-2 in human cells assessed as minimum effective dose required for increase in intracellular lambda chain level after 48 hrs by ELISA; assay type: cell-based; summary of the method: as §1
[13] = target: T7, Farnesyl pyrophosphate synthase (Homo sapiens) (UniProt P14324)
T7 sequence (whole entry): T2 sequence (P14324 whole entry)

[14] = target: T7, Farnesyl pyrophosphate synthase (Homo sapiens); remark: listed apart in the source
[15] = species: Homo sapiens; experiment: Selectivity ratio of IC50 for GGDPS (unknown origin) to IC50 for FDPS (unknown origin)
[16] = target: T7, Farnesyl pyrophosphate synthase (Homo sapiens); experiment: Inhibition of FDPS in human RPMI8226 cells assessed as unmodified Rap1a level at =< 5 mM after 48 hrs by immunoblot analysis; assay type: cell-based
Summary of the method: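 RPMI-8226 cells were exposed for 48 h. The lowest effective concentration counts only when two read-outs agree. Unmodified Rap1a must be visible on immunoblot of whole-cell lysate, using an antibody that detects only unmodified protein.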

[17] = target: T7, Farnesyl pyrophosphate synthase (Homo sapiens); experiment: Inhibition of FDPS in human RPMI8226 cells assessed as increase in intracellular lambda chain level at =< 5 mM after 48 hrs by ELISA; assay type: cell-based
Summary of the method: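 RPMI-8226 cells were exposed for 48 h, and intracellular lambda light chain was measured by ELISA as percent of untreated control. The lowest effective concentration also requires unmodified Rap1a to be visible on whole-cell-lysate immunoblot with an unmodified-specific antibody. The ELISA rise must be statistically significant.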

[18] = target: T4, Geranylgeranyl transferase type-2 (Homo sapiens); experiment: Inhibition of GGtase-2 in human cells assessed as increase in intracellular lambda chain at =< 5 mM level after 48 hrs by ELISA; assay type: cell-based
Summary of the method: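 RPMI-8226 cells were incubated 48 h with the compound or medium alone. Intracellular lambda light chain was quantified by ELISA and expressed as percent of untreated control (mean ± SD, n=3). Significance versus control was judged by t-test, p<0.05.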

[19] = target: T4, Geranylgeranyl transferase type-2 (Homo sapiens); experiment: Inhibition of GGtase-2 in human cells assessed as decrease in Rab6 level at =< 5 mM after 48 hrs by immunoblot analysis relative to control; assay type: cell-based
Summary of the method: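 After 48 h treatment, RPMI-8226 cells were extracted with Triton X-114 to give a detergent (membrane) fraction, which was immunoblotted for Rab6. Rab6 band density was normalized to calnexin and expressed relative to untreated cells. Blots are representative of three independent studies.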

IC50 [1] | IC50 [2] | IC50 [3] | IC50 [4] | IC50 [5] | LED [6] | inhibition [7] | inhibition [8] | inhibition [9] | inhibition [10] | inhibition [11] | LED [12] | LED [13] | LED [14] | Ratio IC50 [15] | inhibition [16] | inhibition [17] | inhibition [18] | inhibition [19] | Structure (SMILES)
> 1000 µM | > 1000 µM | 830 µM | 0.024 µM | 20.5 µM | 0.025 mM | Active | Active | Active | Active | Active | – | – | – | – | – | – | – | – | O=P(O)(O)C(Cn1cnc2ccccc21)P(=O)(O)O
810 µM | > 1000 µM | > 1000 µM | > 100 µM | > 100 µM | 5 mM | – | – | – | – | – | 5 mM | 5 mM | 5 mM | – | – | – | – | – | CC(Cn1cnc2ccccc21)(C(=O)O)P(=O)(O)O (centres undefined)
738 µM | 122 µM | 340 µM | 0.15 µM | 87 µM | 0.5 mM | – | – | – | – | – | 0.5 mM | 0.5 mM | 0.5 mM | 580 | – | – | – | – | O=P(O)(O)C(Cn1cnc2cc(F)c(F)cc21)P(=O)(O)O
> 1000 µM | 145 µM | 450 µM | > 100 µM | > 100 µM | – | – | – | – | – | – | – | – | – | – | inactive | inactive | inactive | inactive | O=C(O)C(Cn1cnc2cc(F)c(F)cc21)P(=O)(O)O (centres undefined)
